The source of these data is ChEMBL document CHEMBL1132197, “Stereospecific synthesis, structure-activity relationship, and oral bioavailability of tetrahydropyrimidin-2-one HIV protease inhibitors” (J Med Chem, 1999).

The target in data set [1] is Human immunodeficiency virus type 1 protease (Human immunodeficiency virus 1, UniProt Q72874). The data set is described as follows: Inhibition constant of HIV protease inhibitors. In short, it runs like this: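 HIV protease (HIVPR) inhibition constant was determined by monitoring cleavage of a fluorescent peptide substrate, with products separated and quantified by HPLC.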

For another data set, the system named is MT2. In words: Antiviral activity by measuring its effect on the accumulation of viral RNA transcripts on infection of MT-2 cells with HIV-1 RF. In kind it is functional. The conditions noted are these: Homo sapiens. In short, it runs like this: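 Viral RNA transcript accumulation read 3 days after HIV-1 RF infection of MT-2 cells. IC90 is the concentration cutting viral RNA by 90% versus an untreated infected culture. TC50 came from MTT dye reduction in uninfected MT-2 cultures grown 3 days with compound.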

The nature of data set [2]: The maximum plasma concentration (Cmax) is the observed peak plasma concentration after an oral dose on rat. Type of data set: ADME, organism-based. More on the design: route oral. In short, it runs like this:
(§1)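 Rats dosed orally in groups at 10 mg/kg, in a formulation of propylene glycol, poly(ethylene glycol) 400 and water. Cmax is the observed peak plasma concentration after the oral dose.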

Data set [3] is described as follows: The maximum plasma concentration (Cmax) is the observed peak plasma concentration after an oral dose on rat. In kind it is ADME, organism-based. The arrangement: route oral. In outline: as §1
Data set [4] in a line: The maximum plasma concentration (Cmax) is the observed peak plasma concentration after an oral dose on dog. Type of data set: ADME, organism-based, Canis lupus familiaris. More on the design: route oral.

Regarding `O=C1N(Cc2cccc(O)c2)[C@H]([C@@H](F)Cc2ccccc2)[C@@H](O)[C@@H](Cc2ccccc2)N1Cc1cccc(O)c1`, in data set [1], the inhibitory constant (Ki) came to 12 nM. In addition, in the data set with MT2, the IC90 came out at 2100 nM. This compound had a Cmax in data set [2] of 250 nM.
For `O=C1N(Cc2cccc(CO)c2)[C@H](Cc2ccccc2)[C@H](O)[C@@H](O)[C@@H](Cc2ccccc2)N1Cc1cccc(CO)c1`, in the data set with MT2, the IC90 amounted to 38 nM. Moreover, the highest level in data set [2] (Cmax) was 830 nM.
Consider `O=C1N(Cc2cccc(-c3cc[nH]n3)c2)[C@H](Cc2ccccc2)[C@H](O)[C@@H](O)[C@@H](Cc2ccccc2)N1Cc1cccc(-c2cc[nH]n2)c1`, for which the highest level in data set [2] (Cmax) was 70 nM.
In the case of `O=C1N(Cc2cccc(CO)c2)[C@H](CCc2ccccc2)[C@@H](O)[C@@H](Cc2ccccc2)N1Cc1cccc(CO)c1`, the Cmax in data set [3] is 240 nM. In addition, the 90% effect concentration (IC90) in the data set with MT2 was determined as 109 nM.
On the same counts, the results for `Nc1cccc(CN2C(=O)N(Cc3cccc(N)c3)[C@H](Cc3ccccc3)[C@H](O)[C@H]2CCc2ccccc2)c1` are 1000 nM and 365 nM.
`CC(=O)c1cccc(CN2C(=O)N(Cc3cccc(C(C)=O)c3)[C@H](Cc3ccccc3)[C@H](O)[C@@H](O)[C@H]2Cc2ccccc2)c1` came in with a Cmax in data set [2] of 500 nM.
In turn, `Nc1cccc(CN2C(=O)N(Cc3cccc(N)c3)[C@H](Cc3ccccc3)[C@H](O)[C@@H](O)[C@H]2Cc2ccccc2)c1` [MOZENAVIR] registered a Cmax in data set [2] of 2250 nM. Against the preceding compound, the Cmax is about 4.5-fold higher.
Compound `CC(=O)c1cccc(CN2C(=O)N(Cc3cccc(C(C)=O)c3)[C@H](Cc3ccccc3)[C@H](O)[C@H]2CCc2ccccc2)c1` had a maximum concentration (Cmax) in data set [3] of 180 nM. The compound further registered an inhibitory constant (Ki) in data set [1] of 0.91 nM. The compound further displayed an IC90 in the data set with MT2 of 49 nM.
For the compound `O=C1N(Cc2ccc3[nH]ncc3c2)[C@H](CCc2ccccc2)[C@@H](O)[C@@H](Cc2ccccc2)N1Cc1ccc2[nH]ncc2c1`, the peak concentration (Cmax) in data set [4] came out at 250 nM. The Ki in data set [1] stood at 0.02 nM.
For the compound `O=C1N(Cc2cccc(O)c2)[C@H](CCc2ccccc2)[C@@H](O)[C@@H](Cc2ccccc2)N1Cc1cccc(O)c1`, the IC90 in the data set on MT2 is 115 nM. This compound also came in with a Cmax in data set [2] of 120 nM.
`O=C1N(Cc2cccc(-c3cc[nH]n3)c2)[C@H](CCc2ccccc2)[C@@H](O)[C@@H](Cc2ccccc2)N1Cc1cccc(-c2cc[nH]n2)c1` had a Cmax in data set [3] of 160 nM. Moreover, the Ki in data set [1] was determined as 0.1 nM. The compound also had a concentration for an effect of 90% (IC90) in the data set with MT2 of 22 nM.
In the data set with MT2, `O=C1N(Cc2cccc(O)c2)[C@H](Cc2ccccc2)[C@H](O)[C@@H](O)[C@@H](Cc2ccccc2)N1Cc1cccc(O)c1` registered an IC90 of 54 nM. In data set [2], this compound returned a Cmax of 810 nM.

A word on the Ki: it is the equilibrium dissociation constant of an inhibitor or competing ligand from its target. A high value points to weaker binding. A word on the IC90: it is the concentration needed for an effect of 90%. High values mean a need for much substance, low ones an effect from little substance. In general, Cmax refers to the maximum level reached in the sampled fluid or tissue.
